Measurements gathered from unrelated publications.
Lines come from different studies, so protocols differ.
Sample: PAMPA

| Compound | tested at | time | pH | Papp [×10⁻⁶ cm/s] |
| --- | --- | --- | --- | --- |
| C=C(CC(=O)OCOC(=O)C(C)(C)C)C(=O)OCOC(=O)C(C)(C)C | 10 µM | 4 h | pH 7.4 | > 10 |
| Cc1c(S(=O)(=O)N2CCn3cncc3C2)cc(C(=O)NCc2c(F)ccnc2N2CCCC2)n1C | – | – | – | 19.1 |
| Cc1[nH]c(C)c(S(=O)(=O)Nc2ccc(C(F)(F)F)c(Cl)c2Cl)c1C(=O)N1CCC(F)(F)C1 | – | – | – | 0.18 |
| Cc1c(S(=O)(=O)N2CCn3nccc3C2)cc(C(=O)NCc2cccnc2N2CCCC2)n1C | – | – | – | 27.9 |
| CCCCCCCCOC(=O)c1ccc(O)cc1 | 5 µM | – | pH 7.4 | 0.73 |
| C=C(CC(=O)OCOC(=O)OC(C)C)C(=O)OC | 10 µM | 4 h | pH 7.4 | > 10 |
| CCCCOC(=O)c1ccc(O)cc1 | 5 µM | – | pH 7.4 | 5.68 |
| C=C(CC(=O)OCc1oc(=O)oc1C)C(=O)OC | 10 µM | 4 h | – | ~15 |
| O=C(OCc1ccccc1)c1ccc(O)cc1 | 5 µM | – | pH 7.4 | 3.79 |
| Cc1c(S(=O)(=O)N2CCc3c(cnn3C)C2)cc(C(=O)NCc2cccnc2N2CCCC2)n1C | – | – | – | 25 |
| CCCCCOC(=O)c1ccc(O)cc1 | 5 µM | – | pH 7.4 | 4.28 |
| Cc1c(S(=O)(=O)N2CCn3cccc3C2)cc(C(=O)NCc2cccnc2N2CCCC2)n1C | – | – | – | 27.6 |
| C=C(CC(=O)OCOC(=O)C(C)(C)C)C(=O)OC | 10 µM | 4 h | pH 7.4 | > 10 |
| COc1ccccc1CNC(=O)c1cc(S(=O)(=O)N2CCn3nccc3C2)c(C)n1C | – | – | – | 22.9 |
| O=C(O)c1cc(/N=N/c2ccc(S(=O)(=O)Nc3ccccn3)cc2)ccc1O | – | 4 h | – | 0.077 |
